Only some compounds are listed: those with a hit (about 3.5% of all), similar ones and a draw of the others.
RGS4 pot: RGS4 potentiation or activation; HEK293 M3R/inducible RGS4, carbachol calcium flux Fluo4; stronger effect = lower value; B-score at 10 µM; 0.92% of 310,000 active; AID 463111;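 active = B-score of the integrated calcium signal more than 4 SD below the library mean, with starting fluorescence not abnormally high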;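 note: negative B-score means reduced calcium response which marks RGS4 activation or potentiation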
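Assay system: Inducible-RGS4 HEK293 cells carrying M3 receptor | Schedule: Compound preincubation 20 min at room temperature before agonist | Signal: Kinetic calcium fluorescence imaging with Fluo4-AM dye, 2 µM | Read-out basis: B score from integrated fluorescence ratio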
MrgX1 antag: blocks BAM8-22 activation of human MrgX1 receptor. B-score at 10 µM. AID 588676. MRGX1-HEK293 calcium flux, Fluo-4, BAM8-22 antagonism; stronger effect = lower value. 1.3% of 310,000 active;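 active = calcium-response B-score plate-corrected more than 3 library SD below zero, starting fluorescence within 5 deviations, no agonist response on first addition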;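 note: peak minus trough fluorescence over baseline after final BAM8-22 challenge near maximal dose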
Target sequence (Q96LB2 whole entry, looked up): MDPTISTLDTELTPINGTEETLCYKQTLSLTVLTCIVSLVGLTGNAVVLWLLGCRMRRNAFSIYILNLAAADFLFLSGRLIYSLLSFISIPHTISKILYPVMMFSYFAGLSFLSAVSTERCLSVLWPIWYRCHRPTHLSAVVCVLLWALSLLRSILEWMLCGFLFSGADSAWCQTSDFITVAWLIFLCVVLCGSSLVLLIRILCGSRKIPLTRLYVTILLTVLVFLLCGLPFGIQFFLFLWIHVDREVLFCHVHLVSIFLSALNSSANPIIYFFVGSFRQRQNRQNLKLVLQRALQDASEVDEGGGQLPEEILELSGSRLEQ
RGS4 inh: inhibitors of human RGS4; P49798; HEK293 M3R/RGS4 inducible, Fluo-4 calcium flux; stronger effect = higher value; triggered by carbachol at its EC20; B-score at 10 µM; AID 463165; 0.45% of 310,000 active;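 active = B-score, a plate-corrected calcium signal, over three deviations above library mean, with baseline fluorescence within five deviations of library mean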;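 note: RGS4 expression induced by doxycycline in cells with stable M3 receptor; B-score is computed from the integrated fluorescence ratio over baseline after carbachol; higher B-score means a larger calcium signal and so more RGS4 inhibition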
Target sequence (P49798 whole entry, looked up): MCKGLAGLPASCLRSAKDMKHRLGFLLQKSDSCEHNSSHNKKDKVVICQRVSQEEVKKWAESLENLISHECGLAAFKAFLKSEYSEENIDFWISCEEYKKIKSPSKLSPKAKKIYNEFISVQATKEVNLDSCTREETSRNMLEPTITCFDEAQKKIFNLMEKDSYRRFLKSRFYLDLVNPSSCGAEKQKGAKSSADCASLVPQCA
MrgX1 agonist: activates human MrgX1 receptor signaling | Q96LB2 | B-score at 10 µM | MrgX1-HEK293 cells, Fluo-4 calcium fluorescence, agonist mode; stronger effect = higher value | 0.44% of 310,000 active | AID 588627;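 active = calcium response B-score plate-corrected fluorescence ratio at least 3 library SD, with starting fluorescence B-score inside 5 SD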
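Test system: HEK293 cells stably expressing human MrgX1 receptor; Input: fifteen thousand cells per well; Dosing: compound delivered in addition one of three; Schedule: overnight seeding, then 1 h dark dye loading; Technique: Fluo-4 NW calcium fluorescence; Measure: B-scored fluorescence response ratio; Controls: positive and negative controls per plate.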
MrgX1 PAM: allosterically activates human MrgX1 receptor signaling. MrgX1-HEK293, Fluo-4 calcium flux, FDSS; stronger effect = higher value. B-score at 10 µM. 0.63% of 310,000 active;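 active = plate-corrected calcium response at least 3 library SD above typical, normal starting fluorescence, not activating the receptor alone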;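 note: compound read alongside a low EC10 to EC30 dose of BAM8-22 agonist; peak minus trough fluorescence over baseline measured at the second addition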
MrgX1 ant reconf: human MrgX1 receptor antagonism, re-confirmation screen. shares compounds with MrgX1 antag. MrgX1-HEK293, BAM8-22 calcium flux, Fluo-4; stronger effect = lower value. remaining BAM8-22 calcium response % of control (stronger effect = lower value), % at 10 µM. 19% of 2,300 active;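 active = remaining agonist calcium response no higher than 100% minus 3 SD of agonist-only control wells, with starting fluorescence near control levels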;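 note: agonist BAM8-22 given at a near maximal EC90 to ECmax level; peak minus minimum fluorescence divided by baseline after agonist addition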
HEK293 Ca flux: activity in parental HEK293 cells lacking MrgX1; shares compounds with MrgX1 antag; Fluo-4 calcium fluorescence, FDSS; fluorescence ratio F(max-min)/F0 at 10 µM; 2% of 4,000 active; AID 624111;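 active = duplicate-averaged calcium fluorescence ratio at least three times the standard deviation of buffer wells, a nonspecific response in parental cells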
HEK293 Ca counter: MrgX1 allosteric activator counter-screen hit in parental HEK293 cells. AID 624114. shares compounds with MrgX1 antag. fluorescence ratio F(max-min)/F0 at 10 µM. parental HEK293 calcium flux, Fluo-4 fluorescence ratio; stronger effect = higher value. 0.4% of 4,000 active;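 active = calcium fluorescence ratio, averaged over duplicates, at least 3 SD of the buffer-well ratio, meaning a nonspecific response in receptor-free cells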;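 note: untransfected parental HEK293 lacking MrgX1 used as counterscreen for MrgX1 allosteric activators; fluorescence change taken during the second addition on a kinetic imager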
HEK293 Ca cntr2: activity in parental HEK293 cells lacking MrgX1 receptor; shares compounds with MrgX1 antag; Fluo-4 calcium fluorescence (FDSS); stronger effect = higher value; fluorescence ratio F(max-min)/F0 at 10 µM; 8.7% of 4,000 active;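 active = calcium fluorescence ratio at least three times the spread of buffer wells, meaning a non-specific response in parental cells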
* = called active by the depositor; i = inactive; nt = not tested or not shown.

SMILES	RGS4 pot	MrgX1 antag	RGS4 inh	MrgX1 agonist	MrgX1 PAM	MrgX1 ant reconf	HEK293 Ca flux	HEK293 Ca counter	HEK293 Ca cntr2
CCc1ccc(S(=O)(=O)/N=C2\C=C(Nc3ccc(C(=O)O)cc3)C(=O)c3ccccc32)cc1	i	-7.7*	i	i	i	85%*	i	i	i
O=C(NCc1ccc(F)cc1)C(=O)NCC1CCCN1S(=O)(=O)c1ccccc1 (centres undefined)	i	i	i	i	i	nt	nt	nt	nt
O=C1NC(=Nc2ccccc2Cl)S/C1=C\c1ccc(C(=O)O)cc1	i	i	i	i	i	nt	nt	nt	nt
CC(C)(C)NC(=O)c1cccc(NC(=O)c2ccc3c(c2)C(=O)N(C(C)(C)C)C3=O)c1	-7.1*	-11*	i	i	i	79%*	i	i	i
CN(CC(=O)Oc1ccc(-c2nnco2)cc1)S(=O)(=O)c1ccc(F)cc1	i	i	i	i	i	nt	nt	nt	nt
Cc1cccc(NC(=S)NC(C)CCc2ccccc2)c1 (centres undefined)	i	-7.8*	i	i	i	i	i	i	i
O=C(NCc1ccccc1F)c1ccc(S(=O)(=O)Nc2cccc(C(F)(F)F)c2)cc1	i	i	i	i	i	nt	nt	nt	nt
COc1cccc(-n2nnc3c(=O)n(CC(=O)N4CCC(Cc5ccccc5)CC4)cnc32)c1	i	-7.5*	i	i	i	i	i	i	i
CCCOc1ccc(Br)cc1CSC(=N)N	i	-4.6*	i	i	i	i	i	i	i
COc1ccc([N+](=O)[O-])cc1NC(=O)c1ccc(Br)s1	i	i	i	i	i	nt	nt	nt	nt
CCn1c(COc2ccc(OC)cc2)nc2ccccc21	i	i	i	i	i	nt	nt	nt	nt
Cc1ccc(NC(=O)/C=C/C(=O)O)c([N+](=O)[O-])c1	i	i	i	i	i	nt	nt	nt	nt
Cc1cccc(NC(=O)c2ccc(CN3CCN(Cc4ccccc4)CC3)cc2)c1	i	-7.9*	i	i	i	i	i	i	i
Cc1ccc(C(=O)OCc2nnc(-c3ccccc3)o2)cc1S(=O)(=O)N1CCOCC1	i	-4.6*	i	i	i	83%*	i	i	i
CC(=O)Nc1ccc2c(c1)c1ccccc1n2C(C)=O	i	i	i	i	i	nt	nt	nt	nt
Cc1ccc(C(=O)NC(=S)Nc2ccccc2N2CCCC2)cc1[N+](=O)[O-]	i	-23*	i	i	i	i	i	i	i
NC(=S)Nc1cc2ccccc2c2ccccc12	i	-4.8*	i	i	i	i	i	i	i
O=C(CNC(=O)c1ccc([N+](=O)[O-])cc1)c1ccccc1	i	i	i	i	i	nt	nt	nt	nt
Cc1ccc(CCNC(=O)CCn2c(=O)c3cccn3c3ccc(F)cc32)cc1	i	i	i	i	i	nt	nt	nt	nt
COc1ccc(-c2csc(NC(=O)c3ccccc3NS(=O)(=O)c3ccc(C)cc3)n2)cc1	i	-9*	i	i	i	61%*	i	i	i
CC(=O)Cc1nsc(NC(=O)c2ccccc2Cl)n1	i	i	i	i	i	nt	nt	nt	nt
COc1ccccc1CNC(=O)C(=O)Nc1ccc(C(=O)N2CCC(C)CC2)cc1	i	i	i	i	i	nt	nt	nt	nt
Nc1nc(CN2CCCCCC2)nc(Nc2ccccc2)n1	i	i	i	i	i	nt	nt	nt	nt

From PubChem BioAssay
